The list is not random: actives were taken first. Their share in the collection is about 3.5%.
MrgX1 ag: agonists of human MrgX1 receptor, primary screen, HEK293 cells, Fluo-4 calcium flux; Mas-related G-protein coupled receptor member X1 (Homo sapiens), Q96LB2; Fluo-4 calcium fluorescence, agonist mode; stronger effect = higher value; B-score at 10 µM; 310,000 tested, 0.44% active;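 active = calcium response B-score plate-corrected fluorescence ratio at least 3 library SD, with starting fluorescence B-score inside 5 SD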
Target sequence (Q96LB2 whole entry, looked up): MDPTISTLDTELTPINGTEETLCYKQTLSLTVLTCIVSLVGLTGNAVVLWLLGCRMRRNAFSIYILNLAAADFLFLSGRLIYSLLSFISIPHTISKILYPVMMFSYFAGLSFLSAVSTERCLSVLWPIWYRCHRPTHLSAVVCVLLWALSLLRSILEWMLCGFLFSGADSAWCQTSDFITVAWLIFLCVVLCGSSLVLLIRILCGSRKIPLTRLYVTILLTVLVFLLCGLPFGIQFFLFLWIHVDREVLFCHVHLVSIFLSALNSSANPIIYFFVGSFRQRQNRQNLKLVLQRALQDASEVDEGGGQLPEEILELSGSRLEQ
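Material – MrgX1-expressing HEK293 cells · Input – 15,000 cells seeded per well · Dosing – compound as first of three additions · Times – overnight seeding, then 1 h dark dye loading · Measured by – kinetic Fluo-4 NW fluorescence of intracellular calcium · Read-out – B-scored fluorescence response ratio · Benchmarks – positive and negative control wells on each plate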
RGS4 inh: RGS4 inhibitors, primary screen, cell-based, HEK293 M3R inducible RGS4, calcium flux. Regulator of G-protein signaling 4 (Homo sapiens), P49798. Fluo-4 calcium flux; stronger effect = higher value; triggered by carbachol at its EC20. B-score at 10 µM. 310,000 tested, 0.45% active;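 active = B-score, a plate-corrected calcium signal, over three deviations above library mean, with baseline fluorescence within five deviations of library mean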;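 note: RGS4 expression induced by doxycycline in cells with stable M3 receptor; B-score is computed from the integrated fluorescence ratio over baseline after carbachol; higher B-score means a larger calcium signal and so more RGS4 inhibition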
Target sequence (P49798 whole entry, looked up): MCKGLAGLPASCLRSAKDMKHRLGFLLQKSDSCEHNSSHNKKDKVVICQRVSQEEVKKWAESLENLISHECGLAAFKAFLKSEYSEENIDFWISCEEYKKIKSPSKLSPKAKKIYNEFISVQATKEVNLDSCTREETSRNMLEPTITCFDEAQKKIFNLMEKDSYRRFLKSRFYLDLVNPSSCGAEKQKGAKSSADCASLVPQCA
MrgX1 antagonist: antagonists of human MrgX1 receptor, primary screen, HEK293 cells, Fluo-4 calcium flux; Mas-related G-protein coupled receptor member X1 (Homo sapiens), Q96LB2; AID 588676, 2011; B-score at 10 µM; 310,000 tested, 1.3% active; BAM8-22 antagonism; stronger effect = lower value;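 active = calcium-response B-score plate-corrected more than 3 library SD below zero, starting fluorescence within 5 deviations, no agonist response on first addition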;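 note: peak minus trough fluorescence over baseline after final BAM8-22 challenge near maximal dose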
MrgX1 PAM: positive allosteric modulators of MrgX1, primary screen, HEK293 cells, Fluo-4 calcium flux | 310,000 tested, 0.63% active | FDSS; stronger effect = higher value | B-score at 10 µM | Mas-related G-protein coupled receptor member X1 (Homo sapiens), Q96LB2;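 active = plate-corrected calcium response at least 3 library SD above typical, normal starting fluorescence, not activating the receptor alone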;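 note: compound read alongside a low EC10 to EC30 dose of BAM8-22 agonist; peak minus trough fluorescence over baseline measured at the second addition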
RGS4 pot: RGS4 potentiators or activators, primary screen, cell-based, HEK293 M3R inducible RGS4, calcium flux; carbachol calcium flux Fluo4; stronger effect = lower value; B-score at 10 µM; 310,000 tested, 0.92% active; AID 463111, 2010;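 active = B-score of the integrated calcium signal more than 4 SD below the library mean, with starting fluorescence not abnormally high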;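 note: negative B-score means reduced calcium response which marks RGS4 activation or potentiation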
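Assay system: HEK293 FlpIn-TREx cells, stable M3R, doxycycline-inducible RGS4 / Probe or stimulus: carbachol, ECmax concentration / Times: overnight RGS4 induction, 30 min dye load 37 °C, 20 min compound RT / Signal: kinetic calcium fluorescence imaging with Fluo4-AM dye, 2 µM / Measure: Agonist-evoked peak-minus-minimum fluorescence over baseline, integrated ratio, B score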
Numbers without * were called inactive; i = inactive; x = not tested or not shown.

SMILES	MrgX1 ag	RGS4 inh	MrgX1 antagonist	MrgX1 PAM	RGS4 pot
CCOC(=O)C1CCCN(S(=O)(=O)c2c(C)noc2C)C1 (configuration not stated)	i	i	i	i	i
O=C(OCn1ncc(Br)c(Br)c1=O)c1c(F)cccc1F	i	5.4*	i	i	i
Cc1ccc(S(=O)(=O)/N=C2/NC(=O)/C(=C/c3cccnc3)S2)cc1	31*	i	i	i	i
CCOc1ccccc1NC1=C(Cl)C(=O)N(c2ccc(OC)cc2)C1=O	i	i	i	7.9*	i
CCc1sc(N2C(=O)C3C4CCC(C4=C(C)C)C3C2=O)nc1-c1ccccc1 (configuration not stated)	i	i	i	i	-7.5*
Cc1cccc(C)c1NC(=O)C1CCCN1S(=O)(=O)c1ccccc1 (configuration not stated)	i	i	i	i	i
C/C(=N/NC(=O)CSc1nc2ccccc2n1C)c1ccc(O)cc1	i	i	-4.9*	i	i
COc1ccc(-c2nn(-c3ccccc3)cc2C(=O)NC(=S)NNC(=O)c2ccncc2)cc1	i	i	-4.6*	i	i
O=C(NC(=S)NNC(=O)c1ccccc1[N+](=O)[O-])c1ccccc1	i	i	i	9.7*	i
CCC1Oc2ccccc2N(CC(=O)NC2CC2)C1=O (configuration not stated)	i	i	i	i	i
NS(=O)(=O)c1ccc(NS(=O)(=O)c2ccc3c(c2)OCCO3)cc1	i	i	i	i	i
Cc1ccc(-c2nnn(CC(=O)N(c3cccc(F)c3)C(C(=O)NC3CCCC3)c3ccco3)n2)o1 (configuration not stated)	i	i	-6.6*	i	i
O=C(/C=C/c1ccco1)NCC(=O)N/N=C/c1ccc(Cl)cc1	i	i	-5*	i	i
O=C(NC(=Nc1nc2ccccc2o1)NC(=O)c1ccccc1)c1ccccc1	i	i	i	i	i
CCc1ccc(N2CC(C(=O)Nc3ccc(F)cc3)CC2=O)cc1 (configuration not stated)	i	i	i	i	i
S=C(Nc1ccccc1)Nc1cc(Cl)ccc1Oc1ccccc1	i	i	i	9.1*	i
CCn1nc(C)cc1-c1nnc(Sc2ncc([N+](=O)[O-])s2)n1C	38*	i	i	i	-7.9*
Cc1ccc(N2C(=O)NC(NC(=O)c3ccc(Cl)cc3)(C(F)(F)F)C2=O)cc1 (configuration not stated)	i	i	i	i	i
C/C(CC(=O)Nc1ccc(C)c(Cl)c1)=N\NC(=O)c1ccco1	i	i	i	i	i
c1ccc(-c2nc(-n3nc4ccccc4n3)nc3ccccc23)cc1	i	i	i	i	-7.2*
O=C(c1cccnc1)N1CCC(Oc2ccc(C(=O)N3CCCCO3)cc2)CC1	i	i	i	i	i
O=C1C(=O)N(CCCc2ccccc2)c2ccccc21	38*	i	i	i	i
C=C(C)Cn1c(SCC(=O)O)nnc1-c1ccccc1	i	i	i	i	i
O=C(/C=C/c1ccco1)NC(=S)Nc1nc(-c2ccc3ccccc3c2)cs1	i	i	-6.6*	i	i
Cc1nn(-c2ccc([N+](=O)[O-])cc2)c2c1C(c1cccc(Br)c1)N1C(=N2)C(=O)Nc2ccccc21 (configuration not stated)	i	i	-5.8*	i	i
SMILES	MrgX1 ag	RGS4 inh	MrgX1 antagonist	MrgX1 PAM	RGS4 pot
COc1ccc(-n2cccc2/C=C/[N+](=O)[O-])cc1	33*	i	i	i	i
CCCCn1c(SCC(N)=O)nc2ccc(N3CCOCC3)cc2c1=O	i	i	i	i	i
CC(C)c1ccc(N2C=Nc3ccc(C(C)C)cc3C2)cc1	i	i	i	i	-7.5*
COc1ccc(CN2CCN(Cc3nc4ccccc4s3)CC2CCO)c(C)c1C (configuration not stated)	i	i	i	i	i
CC(=O)Nc1ccc(NC(=O)c2nc(-c3ccccc3)oc2C)cc1	i	i	i	i	i
COc1ccc(/C=N/NC(=O)c2cccc(NC(=O)c3ccccc3)c2)c(C(=O)O)c1OC	i	i	i	i	i
Nc1ccc(-c2nc3ccccc3[nH]2)cc1	i	i	i	i	i
COc1cccc(C(=O)C2CCCN(CC3=Cc4cc(OC)ccc4OC3)C2)c1 (configuration not stated)	i	i	i	i	-7*
Cc1cc(/C=C2/C(=O)N(C)C(=S)N2C)ccc1N1CCCC1	i	i	i	7.6*	i
CC1CCCN(Cc2ccc(OCc3ccccc3)cc2)C1 (configuration not stated)	i	i	i	i	-7.6*
O=C1/C(=C/c2ccc(F)cc2)SC(=S)N1Nc1ncc(C(F)(F)F)cc1Cl	i	i	i	i	-10*
C#CCOCCOCCOCCNc1nc(N2CCN(C(=O)CCCCCCCCCCNC(=O)[C@H]([C@@H](C)CC)n3cc(CCCCCN)nn3)CC2)nc(N2CCN(C(=O)CCCCCCCCCCNC(=O)[C@@H]([C@H](C)CC)n3cc(CCCCCN)nn3)CC2)n1	106*	x	i	i	x
COc1ccc2c(COC(=O)c3cccc(S(=O)(=O)NCC(C)C)c3)cc(=O)oc2c1	i	i	i	i	-7.2*
O=C1COc2ccc(S(=O)(=O)N3CCCC3)cc2N1	i	i	i	i	i
Cc1ccc(NC(=O)CN(C)C(=O)c2ccc(NC(=O)CC3SC(N4CCCC4)=NC3=O)cc2)cc1 (configuration not stated)	i	i	-9.6*	i	i
COc1ccccc1NC(=O)Cn1nc(-c2ccc(Cl)cc2)c2ccccc2c1=O	34*	i	i	i	i
CCOC(=O)C1CCN(C(=O)c2sccc2Cl)CC1	i	i	i	i	i
CCS(=O)(=O)C1=NN2C(=N)/C(=C\c3ccc(OC(=O)c4ccco4)cc3)C(=O)N=C2S1	i	i	i	8.6*	i
CN(C(=O)c1ccncc1)c1ccccc1	i	i	i	i	i
CC(C(=O)N1CCCc2ccccc21)N1C(=O)c2ccccc2C1=O (configuration not stated)	i	i	i	i	i
CC1CCN(S(=O)(=O)c2ccc(C(=O)NCc3cccnc3)cc2)CC1	i	i	i	i	i
CC(C)CC(=O)O/N=C1\C(=O)N(c2ccccc2)c2ccccc21	i	i	i	i	i
CN(C)c1ccc(/C=N/n2c(-c3cccnc3)n[nH]c2=S)cc1	i	i	i	i	i

Compound activity from PubChem.
